# Measurements pooled from the literature.
# Lines come from different studies, so protocols differ.
# MPO: Myeloperoxidase (MPO, Homo sapiens, UniProt P05164)
# SLC6A2: Sodium-dependent noradrenaline transporter (SLC6A2, Homo sapiens, UniProt P23975)
Compound,target,test,test system,setting,measurement,value
Cc1cc(O)c(-c2ccc([C@@H](C)CN(C)C)cc2)c2c1[nH]c(=O)c1sccc12,"Extracellular serine/threonine protein kinase FAM20C (FAM20C, Homo sapiens, UniProt Q8IXL6)","cell-free assay, inhibitor",,"0.1 µM, lysate",inhibition,-0.829%
NC/C(=C\F)COc1cccc(Cn2c(=S)[nH]c(=O)c3[nH]cnc32)c1,MPO,"enzyme activity, inhibitor, fluorescence",,0.3333 µM,inhibition,98.5%
COc1ccc2oc(-c3ccc4nc(N)oc4c3)c/c(=N\c3ccccc3NC(=O)CCN)c2c1,"Fibroblast growth factor receptor 1 (FGFR1, Homo sapiens, UniProt P11362, V561M)",binding,,1 µM,remaining binding,97%
OC[C@@]12C[C@@H]1[C@@H](n1cnc3c(Nc4ccccc4)nc(I)nc31)[C@H](O)[C@@H]2O,SLC6A2,"ligand displacement, radioligand",,10 µM,inhibition,5%
COc1ccc(Cl)cc1-c1cc(=O)[nH]c(=S)n1CC(N)=O,MPO,"enzyme activity, inhibitor, fluorescence",,0.5556 µM,inhibition,87.6%
CCCCC(=O)Nc1ccc(-c2ccc3ncn(CCC)c(=O)c3c2)cn1,"Peripheral plasma membrane protein CASK (CASK, Homo sapiens, UniProt O14936)","binding, competition with immobilised ligand",,0.5 µM,remaining binding,100%
N#CC[C@@]12C[C@@H]1[C@@H](n1cnc3c(NCCCCCCc4ccccc4)nc(I)nc31)[C@H](O)[C@@H]2O,SLC6A2,"transporter uptake, inhibitor, radiometric",HEK293,10 µM,inhibition,0%
C1=C/COCc2cc(ccc2OCCN2CCCC2)Nc2nccc(n2)-c2cccc(c2)COC/1,"Tyrosine-protein kinase Fgr (FGR, Homo sapiens, UniProt P09769)",cell-free assay,,0.1 µM,remaining signal,96%
N#CC[C@@]12C[C@@H]1[C@@H](n1cnc3c(NCCCCCc4ccccc4)nc(I)nc31)[C@H](O)[C@@H]2O,SLC6A2,"ligand displacement, radioligand",,10 µM,inhibition,4%
CC(=O)N[C@@H](C)c1cc(Cl)ccc1C1CCN(C(=O)[C@@H]2CN(C(C)(C)C)C[C@H]2c2ccc(F)cc2F)CC1,"Melanocortin receptor 4 (MC4R, Homo sapiens, UniProt P32245)","cAMP, agonist",,,Emax,104%
OC[C@@]12C[C@@H]1[C@@H](n1cnc3c(N[C@@H](C4CCC4)C4CC4)nc(C#Cc4ccc(Cl)s4)nc31)[C@H](O)[C@@H]2O,SLC6A2,"ligand displacement, radioligand",,10 µM,inhibition,90%
CC(C)OCCn1c(=S)[nH]c(=O)c2[nH]ccc21,MPO,"enzyme activity, inhibitor",,0.3125 µM,remaining activity,67.4%
